Assay outcomes as filed in PubChem BioAssay.
The list is not random: actives were taken first. Their share in the collection is about 1.2%.
RBBP9 inhibitor = human RBBP9 inhibitors, primary screen, biochemical, fluorescence polarization, FP-Rh probe, HTS; Serine hydrolase RBBP9 (Homo sapiens), O75884; AID 1515, 2009; actives 0.2% (n = 220,000); recombinant RBBP9; inhibition, % at 7.94 µM;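 active means inhibition above the campaign mean of all tested compounds plus 3 SD, cut at about 14% in these data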
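System: RBBP9 protein / Quantity: 2.5 µM RBBP9 dispensing solution, before mixing / Also added: Serine-hydrolase probe FP-Rh, 375 nM pre-mixing / Dosing: 7.94 µM single dose, 0.794% DMSO / Timing: enzyme-compound preincubation 30 min, then probe labeling 45 min, 25 °C / Signal: FP readout at 525/598 nm / Controls: DMSO-treated enzyme wells and wells lacking RBBP9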
Rad51 HR inh = human RAD51 strand exchange inhibitors, primary screen, biochemical, fluorescence. inhibition, % at 10 µM. actives 0.085% (n = 200,000). hRad51 DNA strand exchange, fluorescence dequenching;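 active means inhibition above 40% at the single screening dose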
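Assay system: Human Rad51 nucleoprotein filaments preassembled on unlabelled ssDNA | Reagent: Donor/quencher-labelled 47-bp dsDNA substrate | Doses: One concentration, 10 µM final | Times: 37 °C 15-min filament assembly, 30-min compound preincubation, 15-min exchange | Technique: Fluorescein emission 520 nm, excitation 485 nm | Benchmarks: Plate control and blank wells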
FID counter = compounds displacing fluorescent DNA intercalator, primary screen, artefact control for HCV NS3 helicase inhibitor project, biochemical, FID fluorescence. DNA fluorescent intercalator displacement. actives 0.17% (n = 290,000). inhibition, % at 7.9 µM; in the data active means inhibition above about 37%;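 further: higher means more ethidium bromide displaced from hairpin DNA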
Wee1 stabilizer = Wee1 degradation inhibitors, primary screen, cell-based, HeLa, Wee1K328M-luciferase, luminescence; Wee1-like protein kinase (Homo sapiens), P30291; HeLa Luc-Wee1K328M stability; 100% = proteasome inhibitor MG132 effect; reporter increase, % at 5 µM; actives 1.2% (n = 220,000); AID 1321, 2008;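 active means activation above the mean of all tested compounds plus 3 SD, set per screening run, cut at about 8.8% in these data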;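 further: cells exposed to compound for 20 h before luminescence read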
Target sequence (P30291 whole entry K328M): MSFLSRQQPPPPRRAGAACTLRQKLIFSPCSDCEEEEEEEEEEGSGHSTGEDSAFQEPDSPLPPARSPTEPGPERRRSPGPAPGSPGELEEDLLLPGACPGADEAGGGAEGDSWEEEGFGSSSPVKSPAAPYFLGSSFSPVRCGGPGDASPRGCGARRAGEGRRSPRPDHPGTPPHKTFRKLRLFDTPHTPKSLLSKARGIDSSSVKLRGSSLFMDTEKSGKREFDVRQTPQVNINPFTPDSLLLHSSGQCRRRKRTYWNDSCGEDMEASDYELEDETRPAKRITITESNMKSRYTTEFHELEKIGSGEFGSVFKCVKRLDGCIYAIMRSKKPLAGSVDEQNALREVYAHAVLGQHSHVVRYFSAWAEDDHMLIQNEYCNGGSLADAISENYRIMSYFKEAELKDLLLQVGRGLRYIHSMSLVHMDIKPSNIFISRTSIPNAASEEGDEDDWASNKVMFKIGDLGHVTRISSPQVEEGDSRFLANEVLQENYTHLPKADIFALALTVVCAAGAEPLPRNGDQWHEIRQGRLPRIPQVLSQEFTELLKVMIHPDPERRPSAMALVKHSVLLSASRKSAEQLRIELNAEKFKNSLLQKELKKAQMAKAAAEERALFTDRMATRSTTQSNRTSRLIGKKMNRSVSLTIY
Wee1 stab conf = Wee1 degradation inhibitors, confirmation, cell-based, HeLa, Wee1K328M-luciferase, luminescence, triplicate; shares compounds with Wee1 stabilizer; HeLa Luc-Wee1K328M degradation; vehicle 0%, proteasome-blocked wells 100%; activation, % at 5 µM; actives 4% (n = 1,100); AID 1410, 2008; in the data active means activation above about 8.9%
A number is an active result; - = inactive; . = not tested or not shown.

SMILES	RBBP9 inhibitor	Rad51 HR inh	FID counter	Wee1 stabilizer	Wee1 stab conf
OCCN(CCO)Cc1csc2ccccc12	-	-	-	-	.
Cc1cc(C)n(C(=O)c2ccc(C)c(S(=O)(=O)N3CCCCC3)c2)n1	-	-	-	24.1	-
CCOc1ccc2ccccc2c1/C=N/NC(=O)CNC(=O)c1ccccc1O	.	.	-	.	.
c1ccc(-n2cnnc2SCc2cn3ccsc3n2)cc1	-	-	-	13	-
C=CCc1c(C)nc(SCC(=C)C)[nH]c1=O	-	-	-	-	.
C/C(=N\NC(=O)c1ccoc1C)c1ccc(Cl)s1	.	.	-	.	.
COc1cccc(CN2C[C@]34C=C[C@@H](C[C@@H]3S2(=O)=O)O4)c1	.	-	.	.	.
COCCCNC(=O)Cn1cnc2sc(C)c(S(=O)(=O)N3CCN(c4ncccn4)CC3)c2c1=O	-	-	-	-	.
Cc1ccc(NC(=O)CSc2nnc(-c3cccs3)o2)cc1S(=O)(=O)N(C)C	-	.	-	21	-
Cn1cc(C(=O)N2CCCC(Nc3ccc(F)cc3)C2)c2ccccc21 (configuration not stated)	.	.	-	.	.
Fc1ccc(CNC(=S)NCc2cccc(Cl)c2)cc1	.	.	-	.	.
CCc1noc(C)c1C(=O)NC1CCCc2c1cnn2-c1ccc(C(C)(C)C)cc1 (configuration not stated)	.	.	-	.	.
CCCc1cc(C(=O)Nc2cc(C)ccc2O)no1	.	.	-	.	.
Cc1ccc(NC(=O)c2cccc(F)c2)cc1S(=O)(=O)N1CCCCCC1	-	-	-	14.1	-
Cc1cc(C)n(CCOc2ccc(Cl)cc2Cl)n1	-	-	-	11	-
Cc1ccccc1OCC(=O)OCn1nnc2ccccc2c1=O	-	.	-	13	-
O=C(CCn1c(=O)oc2cc(Cl)ccc21)Nc1ccc(O)cc1	.	.	-	.	.
O=C1C2=C(CCCC2)C(=O)N1c1cccc(OCCBr)c1	-	-	-	-	.
CCSc1nnc(NC(=O)c2cc(C)nc3ccccc23)s1	-	-	-	11.0	-
Cc1ccc(-n2cccn2)c(CN2CCC(CO)(CCc3ccccc3)CC2)c1	-	-	-	17.9	-
CSc1nccc(-c2sc(SC)c(C#N)c2-c2ccccc2)n1	-	-	-	-	.
COc1ccc([N+](=O)[O-])cc1C(=O)NCCOc1ccc(Cl)cc1	.	.	-	.	.
Clc1cccc(NCc2ccccc2)n1	-	-	-	26.9	-
Cc1ccc(NC(=O)CCCc2ccccc2)c([N+](=O)[O-])c1	.	.	-	.	.
Cc1c(/C=C(\C#N)C(=O)NCc2ccccc2)cc(C#N)n1C	.	.	-	.	.
SMILES	RBBP9 inhibitor	Rad51 HR inh	FID counter	Wee1 stabilizer	Wee1 stab conf
CCCCOC(=O)CCc1c(C)n[nH]c1C	-	-	-	11.8	-
Cc1ccc(S(=O)(=O)CCC(=O)OCC(=O)NC(N)=O)cc1	-	-	-	14	-
COc1ccc(CCN2C(=O)N(c3ccc(OC)cc3)C(=O)C2CC(=O)Nc2ccccc2)cc1 (configuration not stated)	-	-	-	21	-
O=C(O)c1ccc(N2Cc3ccccc3C2)cc1O	-	-	-	-	.
Cc1cc(-c2nn(-c3ccccc3F)cc2CN2CCC(O)CC2)c(C)s1	-	-	-	-	.
c1ccc2[nH]c(NCc3ccc4c(c3)OCO4)nc2c1	-	-	-	-	.
O=C(NC1CCCCCC1)C1Cc2ccccc2CN1C(=O)c1ccco1 (configuration not stated)	-	-	-	21.3	-
CCCCNc1c2c(nc3c(-c4ccccc4)c(C)nn13)CCC2	-	-	-	13	-
CCCCN1C(=O)NC(NC(=O)c2ccco2)(C(F)(F)F)C1=O (configuration not stated)	-	-	-	17	-
O=C(/C(=C/O)N=Nc1ccccc1)c1cccs1	-	-	-	11	-
Cc1csc(SCC(=O)Nc2cccc(S(=O)(=O)N3CCCC3)c2)n1	-	-	-	-	.
CCN(CC(=O)Nc1ccc(NC(C)=O)cc1)c1ccc(C(F)(F)F)cn1	-	-	-	-	.
CC(C)CCNC(=O)c1cc(-c2ccncc2)nc2ccc(S(=O)(=O)N3CCOCC3)cc12	-	.	-	11	-
CCn1c(=O)c(=O)[nH]c2c(=O)oc3ccc(S(=O)(=O)Nc4ccccc4)cc3c21	.	.	-	.	.
CCCCS(=O)(=O)/C=C\C=C/S(=O)(=O)CCCC	-	.	-	18.7	12.1
COc1cccc(-c2nc(CS(=O)(=O)CC(=O)NCCCN3CCOCC3)c(C)o2)c1	.	.	-	.	.
CC(Cc1cccnc1)NC(=O)CCc1nnc(-c2ccccc2)o1 (configuration not stated)	-	-	-	18.9	-
NS(=O)(=O)c1cccc(NC(=O)CSc2nc3ccc(Cl)cc3[nH]2)c1	-	-	-	12	-
O=C(c1cc(=O)[nH]c2ccccc12)N1CCc2ccccc2C1	-	-	-	-	.
CCSc1nn2c(=O)c3ccccc3nc2s1	-	-	-	15.0	-
O=C(N=C1SCC(=O)N1c1ccccc1Cl)c1ccco1	-	-	-	14	-
COc1ccc(C2c3ccc(O)cc3Oc3ncn4nc(-c5ccccn5)nc4c32)cc1 (configuration not stated)	-	-	-	11	-
NS(=O)(=O)c1ccc(CCNC(=O)c2cc(-c3cccs3)nc3ccccc23)cc1	-	-	-	12	-
CC(=O)c1ccccc1NC(=O)CCCNC(=O)c1ccc(Cl)cc1	.	.	-	.	.
Cc1ccc(NC(=O)CN(C)Cc2nc3ccccc3c(=O)[nH]2)c(Br)c1	-	-	-	11.1	-
COc1cc(C)c(C)cc1S(=O)(=O)N1CCN(Cc2ccccc2)CC1	-	-	-	14.4	-
COc1cccc(/C=N/NC(=O)c2cccs2)c1	-	-	-	-	.
CC(C)(C)NC(=O)c1cccc2c1OC(C)(C)C2	-	-	-	-	.
CCOC(=O)CSc1nc(-c2ccncc2)ccc1C#N	-	-	-	14.4	-
COc1cc(CNCCc2c[nH]c3ccccc23)ccc1OCc1ccccc1F	-	-	-	-	.
